10 molecules from ChEMBL document CHEMBL5034012, “Procainamide-SAHA Fused Inhibitors of hHDAC6 Tackle Multidrug-Resistant Malaria Parasites” (J Med Chem, 2021) can be followed below.

Assay [1] has as its system Plasmodium falciparum. Description: Antiplasmodial activity against asynchronous asexual culture of Plasmodium falciparum NF54 assessed as parasite growth inhibition. The class given is functional, organism-based. Put shortly: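 Asynchronous asexual NF54 cultures exposed to 7-point, 2-step serial dilutions starting at 500nM. DHA served as positive control, DMSO as negative. IC50 interpolated from three independent experiments run in triplicate.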

Assay [2] has as its system HepG2. Put plainly: cells. Format: functional, cell-based. Particulars: Homo sapiens, HepG2, 72 h.
Assay [3] concerns HL-60. Put plainly: cells. Particulars: Homo sapiens, HL-60, 72 h. The class given is functional, cell-based.
The target in assay [4] is Histone deacetylase. Put plainly: Inhibition of human HDAC using human HeLa cell nuclear extract measured after 60 mins by fluorescence assay. Format: tissue-based.
Assay [5] relates to Plasmodium falciparum. Put plainly: Antiplasmodial activity against synchronized ring stage Plasmodium falciparum 3D7 assessed as parasite reduction rate in lag phase by measuring time required to achieve maximum speed of action at 10 times IC50 concentration. The class given is functional. Put shortly: (§1)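 3D7 culture of mostly rings exposed to drug for 6, 24, 48, 72 or 96h. Then washed, serially diluted 1/3 in fresh RBC and grown 3 weeks. Growth read by SYBR-green I. Number of wells with growth used to back-calculate viable parasites at each time point and derive growth parameters. One experiment, run in duplicate.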

For assay [6], the system named is Plasmodium falciparum. Put plainly: Antiplasmodial activity against synchronized ring stage Plasmodium falciparum 3D7 assessed as parasite reduction over one cycle upto 48 hrs at 10 times IC50 concentration. The class given is functional. Conditions: time hrs <=48. The procedure, abridged: as §1
The test system of assay [7] is Plasmodium falciparum. Description: Antiplasmodial activity against Plasmodium falciparum 3D7 assessed as time to kill initial parasite load at 10 times IC50 concentration. The class given is functional. The procedure, abridged:
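Parasite reduction rate assay on 3D7 cultures containing mostly rings, with DHA and pyrimethamine as references. Exposure windows of 6, 24, 48, 72 and 96h; cells then washed, serially diluted 1/3 in fresh RBC and grown 3 weeks before SYBR-green I read-out. Number of wells with growth gives viable parasites per time point, per Sanz et al. One experiment in duplicate.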

Assay [8] addresses Histone deacetylase (Homo sapiens) (UniProt Q13547+O15379+Q9UBN7+Q92769+Q9UQL6+Q8WUI4+Q9BY41+Q96DB2+P56524+Q9UKV0+Q969S8). Description: Inhibition of human HDAC using human HeLa cell nuclear extract 1 uM by fluorescence assay. The procedure, abridged:
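HeLa nuclear extract (3x10⁻³mg) incubated with compound and 43 µM Tosyl-Gly-Pro-Lys(Ac)-AMC. Buffer: 25mM Tris-HCl pH 8, 140mM NaCl, 3mM KCl, 1mM MgCl₂. Run 45 min at 37°C, then trypsin (1mg/mL) 15min at RT, then ethanol. AMC fluorescence read at ex 380/em 460nm. Background subtracted; data normalized to DMSO. Duplicates in ≥2 independent experiments.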

Assay [9] concerns Plasmodium falciparum. Put plainly: Antiplasmodial activity against Plasmodium falciparum stage IIb-III gametocytes assessed as abnormal morphology by measuring rounded/swollen at highest concentration measured after 72 hrs using Geimsa staining based assay. Format: functional. Put shortly: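 Day-4 stage IIb-III gametocytes (asexuals removed by N-acetyl glucosamine), about 1% gametocytemia at 2% hematocrit, treated 72h at 10, 5, 1 or 0.5 µM against 0.1% DMSO. Then washed and recultured with daily medium changes. Morphology and parasitemia scored daily on Giemsa-stained thin smears.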

In assay [10] the test system is Plasmodium falciparum. Put plainly: Antiplasmodial activity against Plasmodium falciparum NF54 late stage IV-V gametocytes assessed as reduction in number of exflagellation centers in at 1 uM treated for 72 hrs. The class given is functional, organism-based. Put shortly: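 Synchronous gametocytes induced; asexual forms removed with N-acetyl glucosamine for 5 days. Day-9 stage IV-V gametocytes, about 1% gametocytemia at 2% hematocrit, treated 72h at 10, 5, 1 or 0.5 µM against 0.1% DMSO. Then washed and recultured with daily medium changes. […], pelleted cells mixed 1:1 with human serum. Exflagellation centers counted over ≥10 fields at 40× within one hour. Two independent experiments; one-way ANOVA.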

Assay [11] relates to HL-60. Put plainly: Cytotoxicity against human HL-60 cells assessed as inhibition of cell proliferation at 10 uM measured after 72 hrs by ATPlite assay. The class given is functional. Put shortly: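 Cells exposed to compound for 72h; viability read by ATPlite. DMSO control. Technical triplicates, at least two biological replicates. IC50 interpolated from the curves.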
The subject of assay [12] is Plasmodium falciparum. Put plainly: Antiplasmodial activity against Cambodian multidrug-resistant Plasmodium falciparum isolate incubated for 96 hrs measured by SYBR Green 1 assay. Format: functional, organism-based. The procedure, abridged:
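Cambodian isolates chosen by multidrug-resistance pattern, 10 per resistance type. Ring-synchronized cultures at 2% hematocrit and 1% starting parasitemia; 11-point 2-step dilutions from 500nM; 96h incubation, then SYBR-green I read-out. Mefloquine and monodesethylamodiaquine served as positive controls. Triplicate wells, one biological replicate per isolate.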

SMILES strings stand for the structures. Calls of active or inactive are those of the source. The calls are words filed in the database; no cut-off is given here.

Turning to `CCN(CC)CCCNC(=O)c1ccc(NC(=O)CCCCCCC(=O)NO)cc1`, the IC50 came out at 64 nM in assay [1], 8200 nM in assay [2], 34000 nM in assay [3] and 160 nM in assay [4].
For the molecule `CC(C)(C)OC(=O)N1CCC(NC(=O)c2ccc(NC(=O)CCCCCCC(=O)NO)cc2)CC1`, the IC50 in [1] was found to be 467 nM; in assay [2] it was 150000 nM; in assay [3], 2500 nM.
`C[C@H]1[C@@H](O)O[C@@H]2O[C@@]3(C)CC[C@H]4[C@H](C)CC[C@@H]1[C@@]24OO3` [ARTENIMOL]: in assay [1], the half-maximal inhibitory concentration (IC50) amounted to 3 nM. The Time in [5] worked out at 0 h. For the same molecule, the “log(activity)” value in assay [6] was determined as 5.12. Also, the LT99.9 in assay [7] worked out at 21.2 h.
For `CCN(CC)c1ccc(NC(=O)CCCCCCC(=O)NO)cc1`, the IC50 in assay [1] was determined as 239 nM; in assay [2], 2400 nM; in assay [3], 2700 nM; in assay [4], 210 nM.
As to `CCN(CC)CCNC(=O)c1ccc(NC(=O)CCCCC(=O)NO)cc1`, the IC50 in [1] was determined as 410 nM. In assay [8], the inhibition was found to be 60%.
For `CCc1nc(N)nc(N)c1-c1ccc(Cl)cc1` [PYRIMETHAMINE], the Time in assay [5] was found to be 24 h. In assay [6], the “log(activity)” value worked out at 3.57. Besides, the LT99.9 in [7] is 44.1 h.
For `O=C(CCCCCCC(=O)Nc1ccccc1)NO` [VORINOSTAT], the Activity entry in [9] is reported as “<=90%”. For the same molecule, the outcome in [10] was inactive.
As to `O=C(CCCCCCC(=O)Nc1ccc(C(=O)NCCN2CCOCC2)cc1)NO`, the 50% inhibitory concentration (IC50) in assay [1] was determined as 341 nM; in assay [2], 26000 nM; in [4] it was 230 nM. Moreover, in assay [11], the inhibition at 10 µM worked out at 40%.
Consider `CCC(CC)CCNC(=O)c1ccc(NC(=O)CCCCCCC(=O)NO)cc1`, for which the IC50 in [1] is > 500 nM; in [2], > 100000 nM; in assay [3], > 10000 nM.
For `CCNCc1cc(Nc2ccnc3cc(Cl)ccc23)ccc1O` [DESETHYL AMODIAQUINE], the IC50 in assay [12] came to 89 nM.
